ChEMBL document CHEMBL2046333, “Antiprotozoal and antimicrobial compounds from the plant pathogen Septoria pistaciarum” (J Nat Prod, 2012)
≈ marks a conversion by molar mass, not a printed value. Calls of active or inactive are those of the source. The calls are words filed in the database; no cut-off is given here.

Assays:
[1] = test system: Vero; assay: Cytotoxicity against african green monkey Vero cells; assay type: cell-based, Chlorocebus sabaeus
Outline: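 Mammalian cells (Vero, LLC-PK11, SK-MEL, KB, BT-549, SK-OV-3) exposed to compound; viable cells counted by Neutral Red dye uptake; IC50 taken from dose-response curves.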

[2] = test system: Leishmania donovani; assay: Antileishmanial activity against Leishmania donovani promastigotes; assay type: functional, organism-based
Outline: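 Compounds were tested in vitro on cultured L. donovani promastigotes, with pentamidine and amphotericin B as standard controls. IC50 and IC90 (50% and 90% growth inhibition) were computed from growth-inhibition curves.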

[3] = test system: Lactuca sativa; assay: Phytotoxic activity against Lactuca sativa cv. L. at 1.73 mM; assay type: functional, organism-based
Outline: (§1)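 Compound (1 mg) dissolved in 100 μL acetone; 20 μL spotted on filter paper, air-dried 30 min. Paper placed in well, 200 μL water added. Bentgrass (Agrostis stolonifera) or lettuce (Lactuca sativa cv. L., Iceberg) seeds used. Solvent controls treated identically. Growth scored visually from 0 (no effect) to 5 (no growth).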

[4] = test system: SK-OV-3; assay: Cytotoxicity against human SKOV3 cells assessed as viable cells by neutral red dye method; assay type: functional, cell-based
[5] = Selectivity index, ratio of IC50 for african green monkey Vero cells to IC50 for chloroquine-resistant Plasmodium falciparum W2; assay type: toxicity, cell-based; conditions: read-out: Ratio IC50
Outline: (§2)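 Selectivity index is the IC50 for Vero-cell cytotoxicity (Neutral Red viability) divided by the IC50 against P. falciparum D6 or W2 (from dose-response curves).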

[6] = test system: SK-MEL; assay: Cytotoxicity against human SK-MEL cells assessed as viable cells by neutral red dye method; assay type: functional, cell-based
[7] = test system: Agrostis stolonifera; assay: Phytotoxic activity against Agrostis stolonifera at 1.73 mM; assay type: functional, organism-based; outline: as §1
[8] = test system: BT-549; assay: Cytotoxicity against human BT549 cells assessed as viable cells by neutral red dye method; assay type: functional, cell-based
[9] = test system: Plasmodium falciparum; assay: Antimalarial activity against chloroquine-resistant Plasmodium falciparum W2 infected in RBC assessed as parasite LDH activity after 72 hrs; assay type: functional, organism-based; conditions: W2, 72 h
[10] = Selectivity index, ratio of IC50 for african green monkey Vero cells to IC50 for chloroquine-sensitive Plasmodium falciparum D6; assay type: toxicity, cell-based; conditions: read-out: Ratio IC50; outline: as §2
[11] = test system: Plasmodium falciparum; assay: Antimalarial activity against chloroquine-sensitive Plasmodium falciparum D6 infected in RBC assessed as parasite LDH activity after 72 hrs; assay type: functional, organism-based; conditions: D6, 72 h
[12] = Cytotoxicity against pig LLC-PK11 cells assessed as viable cells by neutral red dye method; assay type: cell-based; conditions: Sus scrofa
[13] = test system: KB; assay: Cytotoxicity against human KB cells assessed as viable cells by neutral red dye method; assay type: functional, cell-based
[14] = test system: Nakaseomyces glabratus; assay: Antifungal activity against Candida glabrata ATCC 90030 by broth dilution method; assay type: functional, organism-based
Outline: (§3)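 Broth dilution run as a modified CLSI susceptibility method. Amphotericin B was included as the antifungal drug control in each assay.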

[15] = test system: Pichia kudriavzevii; assay: Antifungal activity against Candida krusei ATCC 6258 by broth dilution method; assay type: functional, organism-based; outline: as §3
[16] = test system: Cryptococcus neoformans; assay: Antifungal activity against Cryptococcus neoformans ATCC 90113 by broth dilution method; assay type: functional, organism-based; outline: as §3
[17] = test system: Candida albicans; assay: Antifungal activity against Candida albicans ATCC 90028 by broth dilution method; assay type: functional, organism-based; outline: as §3
[18] = test system: Aspergillus fumigatus; assay: Antifungal activity against Aspergillus fumigatus ATCC 90906 by broth dilution method; assay type: functional, organism-based; outline: as §3
[19] = test system: Agrostis stolonifera; assay: Phytotoxic activity against Agrostis stolonifera at 1.87 mM; assay type: functional, organism-based
Outline: (§4)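 Seeds were bentgrass (Agrostis stolonifera) and lettuce (cv. Iceberg), in multiwell plates. Compound was dissolved at 1 mg per 100 μL acetone, and a 20 μL aliquot was dried onto filter paper for 30 min under airflow. Water was then added. Acetone solvent controls were handled identically. Growth was scored visually from 0 (no effect) to 5 (no growth).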

[20] = test system: Lactuca sativa; assay: Phytotoxic activity against Lactuca sativa cv. L. at 1.87 mM; assay type: functional, organism-based; outline: as §4
[21] = test system: Staphylococcus aureus; assay: Antimicrobial activity against methicillin-sensitive Staphylococcus aureus ATCC 29213 by CLSI M7-A5 method; assay type: functional
[22] = test system: Staphylococcus aureus; assay: Antimicrobial activity against methicillin-resistant Staphylococcus aureus ATCC 33591 by CLSI M7-A5 method; assay type: functional
[23] = test system: Agrostis stolonifera; assay: Phytotoxic activity against Agrostis stolonifera at 1.62 mM; assay type: functional, organism-based; outline: as §1
[24] = test system: Lactuca sativa; assay: Phytotoxic activity against Lactuca sativa cv. L. at 1.62 mM; assay type: functional, organism-based; outline: as §1
[25] = Chlorocebus sabaeus, Vero, read-out: IC50

**Q.** With `CCN(CC)CCCC(C)Nc1ccnc2cc(Cl)ccc12` (configuration not stated) [CHLOROQUINE] as the compound, how does the IC50 ([1]; vero) read?
**A.** Non-toxic

**Q.** For `C[C@@H]1[C@H](O)[C@@H](C)/C=C/C=C/C=C/C=C/C=C/C=C/C=C/[C@H](O[C@@H]2O[C@H](C)[C@@H](O)[C@H](N)[C@@H]2O)C[C@@H]2O[C@](O)(C[C@@H](O)C[C@@H](O)[C@H](O)CC[C@@H](O)C[C@@H](O)CC(=O)O[C@H]1C)C[C@H](O)[C@H]2C(=O)O` [AMPHOTERICIN B], which IC50 [2] is on record?
**A.** 0.18 µM

**Q.** What about the IC90 [2] of the same compound?
**A.** 0.38 µM

**Q.** Which results are given for `COc1c(C[C@@H](C)OC(C)=O)c2c3c(C[C@@H](C)O)c(OC)c(=O)c4c(O)cc5c(c6c(cc(O)c(c1=O)c62)OCO5)c43`?
**A.** Activity [3]: Active; IC50 [4]: 4 µM; selectivity ratio [5]: 1.7; IC50 [1, 25]: 5.21 µM; IC50 [2]: 1.7 µM; IC50 [6]: 3.8 µM; Activity [7]: Active; IC50 [8]: 8.6 µM; IC50 [9]: 3.12 µM; selectivity ratio [10]: 1.9; IC50 [11]: 2.78 µM; IC50 [12]: 10.1 µM; IC50 [13]: 8.5 µM

**Q.** Which Activity [14] does the source give for `CC[C@@H](C)[C@H]1O[C@@H](c2c(O)c(-c3ccccc3)cn(O)c2=O)[C@H](C)C[C@@H]1C` [SEPTORIAMYCIN A] here?
**A.** Active

**Q.** What about the Activity [15] of the same compound?
**A.** Active

**Q.** What about the IC50 [2] of the same compound?
**A.** 0.11 µM

**Q.** What about the IC90 [2] of the same compound?
**A.** 0.29 µM

**Q.** And the Activity [16]?
**A.** Active

**Q.** And the Activity [17]?
**A.** Active

**Q.** What about the Activity [18] of the same compound?
**A.** Active

**Q.** Which IC50 [4] does the source give for `COc1c(C[C@@H](C)O)c2c3c(C[C@@H](C)O)c(OC)c(=O)c4c(O)cc5c(c6c(cc(O)c(c1=O)c62)OCO5)c43` here?
**A.** 3.7 µM

**Q.** And the selectivity ratio [5]?
**A.** 3.2

**Q.** What about the IC50 [1, 25] of the same compound?
**A.** 5.24 µM

**Q.** And the IC50 [2]?
**A.** 1.14 µM

**Q.** And the IC90 [2]?
**A.** 2.81 µM

**Q.** And the IC50 [6]?
**A.** 3.6 µM

**Q.** What about the IC50 [8] of the same compound?
**A.** 10.8 µM

**Q.** What about the IC50 [9] of the same compound?
**A.** 1.62 µM

**Q.** What about the selectivity ratio [10] of the same compound?
**A.** 4.8

**Q.** And the Activity [19]?
**A.** Active

**Q.** What about the Activity [20] of the same compound?
**A.** Active

**Q.** And the IC50 [11]?
**A.** 1.08 µM

**Q.** What about the MIC [21] of the same compound?
**A.** 4.7 µM (≈ 2.51 µg/mL)

**Q.** And the IC50 [12]?
**A.** 3.9 µM

**Q.** And the MIC [22]?
**A.** 9.4 µM (≈ 5.02 µg/mL)

**Q.** And the IC50 [13]?
**A.** 7.1 µM

**Q.** Which IC50 [2] does the source give for `N=C(N)c1ccc(OCCCCCOc2ccc(C(=N)N)cc2)cc1` [PENTAMIDINE] here?
**A.** 2.9 µM

**Q.** And the IC90 [2]?
**A.** 5.58 µM

**Q.** For `CC[C@@H](C)[C@H]1O[C@@H](c2c(OC)c(-c3ccccc3)c[n+]([O-])c2OC)[C@H](C)C[C@@H]1C`, which selectivity ratio [5] is on record?
**A.** > 1.2

**Q.** What about the IC50 ([1]; vero) of the same compound?
**A.** Non-toxic

**Q.** What about the IC50 [9] of the same compound?
**A.** 6.51 µM

**Q.** What about the selectivity ratio [10] of the same compound?
**A.** > 1.1

**Q.** And the IC50 [11]?
**A.** 6.76 µM

**Q.** Which IC50 [4] does the source give for `COc1c(C[C@@H](C)OC(C)=O)c2c3c(C[C@@H](C)OC(C)=O)c(OC)c(=O)c4c(O)cc5c(c6c(cc(O)c(c1=O)c62)OCO5)c43` here?
**A.** 4.8 µM

**Q.** What about the Activity [23] of the same compound?
**A.** Active

**Q.** And the selectivity ratio [5]?
**A.** 2.3

**Q.** And the IC50 [1, 25]?
**A.** 4.53 µM

**Q.** What about the IC50 [2] of the same compound?
**A.** 3.1 µM

**Q.** What about the IC90 [2] of the same compound?
**A.** 9.7 µM

**Q.** What about the IC50 [6] of the same compound?
**A.** 4.9 µM

**Q.** What about the IC50 [8] of the same compound?
**A.** 8.7 µM

**Q.** And the IC50 [9]?
**A.** 1.94 µM

**Q.** What about the selectivity ratio [10] of the same compound?
**A.** 1.6

**Q.** And the Activity [24]?
**A.** Active

**Q.** And the IC50 [11]?
**A.** 2.75 µM

**Q.** What about the IC50 [12] of the same compound?
**A.** 9.4 µM

**Q.** What about the IC50 [13] of the same compound?
**A.** 8.7 µM

**Q.** Which IC50 ([1]; vero) does the source give for `C[C@@H]1CC[C@H]2[C@@H](C)C(=O)O[C@@H]3O[C@@]4(C)CC[C@@H]1[C@]32OO4` [ARTEMISININ] here?
**A.** Non-toxic

**Q.** And the IC50 [11]?
**A.** 0.02 µM
